Measurements reported in publication PMC3778312 (British Journal of Cancer, 2013).

Columns and labels:
A-549 NSCLC xenografts = details: single agent; ref Ihle et al, 2005; Koul et al, 2010; cited from earlier work
[1] = test system: Patient-derived SCCHN xenografts; details: PX-866 and docetaxel compared with either agent alone; ref Bowles et al, 2011; cited from earlier work
[2] = Phase 1 safety monitoring of PX-866 with docetaxel; assay type: in vivo, human
Method in brief: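 Open-label dose escalation in cohorts of 6–9 patients at 4, 6 or 8 mg oral daily test compound plus docetaxel 75 mg m−2 IV every 21 days, with dexamethasone premedication. All patients receiving ≥1 dose had vital signs, labs and exams; AEs were graded by NCI CTCAE v4.02. DLTs included related grade ≥3 events, febrile grade 3/4 neutropenia, platelets <25 000 per μl and ANC <500 per μl for >7 days.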

C=CCN(/C=C1/C(=O)O[C@H](COC)[C@@]2(C)C1=C(O)C(=O)C1=C2[C@H](OC(C)=O)C[C@]2(C)C(=O)CC[C@@H]12)CC=C [PX-866]
tumour growth (A-549 NSCLC xenografts): delays tumour growth
tumour suppression [1]: enhanced tumour suppression
patients requiring PX-866 dose reductions ([2]; 4 out of 43, all in the 8 mg cohort, vomiting and/or diarrhoea): 9%
Treatment-emergent AE: Alopecia ([2]; PX-866 4 mg + docetaxel, N=10): 2 (20) N (%)
Treatment-emergent AE: Anaemia ([2]; PX-866 4 mg + docetaxel, N=10): 2 (20) N (%)
Treatment-emergent AE: Arthralgia ([2]; PX-866 4 mg + docetaxel, N=10): 0 (0) N (%)
Treatment-emergent AE: Asthenia ([2]; PX-866 4 mg + docetaxel, N=10): 1 (10) N (%)
Treatment-emergent AE: Bone pain ([2]; PX-866 4 mg + docetaxel, N=10): 0 (0) N (%)
Treatment-emergent AE: Cough ([2]; PX-866 4 mg + docetaxel, N=10): 2 (20) N (%)
Treatment-emergent AE: Decreased appetite ([2]; PX-866 4 mg + docetaxel, N=10): 1 (10) N (%)
Treatment-emergent AE: Dehydration ([2]; PX-866 4 mg + docetaxel, N=10): 3 (30) N (%)
Treatment-emergent AE: Diarrhoea ([2]; PX-866 4 mg + docetaxel, N=10): 7 (70) N (%)
Treatment-emergent AE: Dizziness ([2]; PX-866 4 mg + docetaxel, N=10): 1 (10) N (%)
Treatment-emergent AE: Dysgeusia ([2]; PX-866 4 mg + docetaxel, N=10): 2 (20) N (%)
Treatment-emergent AE: Epistaxis ([2]; PX-866 4 mg + docetaxel, N=10): 1 (10) N (%)
Treatment-emergent AE: Fatigue ([2]; PX-866 4 mg + docetaxel, N=10): 6 (60) N (%)
Treatment-emergent AE: Hypokalemia ([2]; PX-866 4 mg + docetaxel, N=10): 2 (20) N (%)
Treatment-emergent AE: Nausea ([2]; PX-866 4 mg + docetaxel, N=10): 5 (50) N (%)
Treatment-emergent AE: Neutropenia ([2]; PX-866 4 mg + docetaxel, N=10): 6 (60) N (%)
Treatment-emergent AE: Oedema peripheral ([2]; PX-866 4 mg + docetaxel, N=10): 4 (40) N (%)
Treatment-emergent AE: Oropharyngeal pain ([2]; PX-866 4 mg + docetaxel, N=10): 1 (10) N (%)
Treatment-emergent AE: Pyrexia ([2]; PX-866 4 mg + docetaxel, N=10): 1 (10) N (%)
Treatment-emergent AE: Stomatitis ([2]; PX-866 4 mg + docetaxel, N=10): 1 (10) N (%)
Treatment-emergent AE: Vomiting ([2]; PX-866 4 mg + docetaxel, N=10): 3 (30) N (%)
Treatment-emergent AEs, frequency by severity: Grade 1 ([2]; PX-866 4 mg + docetaxel, N=10): 32 (56) N (%)
Treatment-emergent AEs, frequency by severity: Grade 2 ([2]; PX-866 4 mg + docetaxel, N=10): 10 (18) N (%)
Treatment-emergent AEs, frequency by severity: Grade 3 ([2]; PX-866 4 mg + docetaxel, N=10): 8 (14) N (%)
Treatment-emergent AEs, frequency by severity: Grade 4 ([2]; PX-866 4 mg + docetaxel, N=10): 7 (12) N (%)
Treatment-emergent AEs, frequency by severity: Grade 5 ([2]; PX-866 4 mg + docetaxel, N=10): 0 (0) N (%)
Treatment-emergent AE: Alopecia ([2]; PX-866 6 mg + docetaxel, N=10): 6 (60) N (%)
Treatment-emergent AE: Anaemia ([2]; PX-866 6 mg + docetaxel, N=10): 2 (20) N (%)
Treatment-emergent AE: Arthralgia ([2]; PX-866 6 mg + docetaxel, N=10): 2 (20) N (%)
Treatment-emergent AE: Asthenia ([2]; PX-866 6 mg + docetaxel, N=10): 4 (40) N (%)
Treatment-emergent AE: Bone pain ([2]; PX-866 6 mg + docetaxel, N=10): 4 (40) N (%)
Treatment-emergent AE: Constipation ([2]; PX-866 6 mg + docetaxel, N=10): 3 (30) N (%)
Treatment-emergent AE: Cough ([2]; PX-866 6 mg + docetaxel, N=10): 5 (50) N (%)
Treatment-emergent AE: Decreased appetite ([2]; PX-866 6 mg + docetaxel, N=10): 4 (40) N (%)
Treatment-emergent AE: Dehydration ([2]; PX-866 6 mg + docetaxel, N=10): 1 (10) N (%)
Treatment-emergent AE: Diarrhoea ([2]; PX-866 6 mg + docetaxel, N=10): 8 (80) N (%)
Treatment-emergent AE: Dizziness ([2]; PX-866 6 mg + docetaxel, N=10): 2 (20) N (%)
Treatment-emergent AE: Dysgeusia ([2]; PX-866 6 mg + docetaxel, N=10): 3 (30) N (%)
Treatment-emergent AE: Epistaxis ([2]; PX-866 6 mg + docetaxel, N=10): 2 (20) N (%)
Treatment-emergent AE: Fatigue ([2]; PX-866 6 mg + docetaxel, N=10): 7 (70) N (%)
Treatment-emergent AE: Hypokalemia ([2]; PX-866 6 mg + docetaxel, N=10): 1 (10) N (%)
Treatment-emergent AE: Nausea ([2]; PX-866 6 mg + docetaxel, N=10): 4 (40) N (%)
Treatment-emergent AE: Neutropenia ([2]; PX-866 6 mg + docetaxel, N=10): 5 (50) N (%)
Treatment-emergent AE: Oedema peripheral ([2]; PX-866 6 mg + docetaxel, N=10): 6 (60) N (%)
Treatment-emergent AE: Oropharyngeal pain ([2]; PX-866 6 mg + docetaxel, N=10): 1 (10) N (%)
Treatment-emergent AE: Pyrexia ([2]; PX-866 6 mg + docetaxel, N=10): 4 (40) N (%)
Treatment-emergent AE: Stomatitis ([2]; PX-866 6 mg + docetaxel, N=10): 4 (40) N (%)
Treatment-emergent AE: Vomiting ([2]; PX-866 6 mg + docetaxel, N=10): 5 (50) N (%)
Treatment-emergent AEs, frequency by severity: Grade 1 ([2]; PX-866 6 mg + docetaxel, N=10): 36 (49) N (%)
Treatment-emergent AEs, frequency by severity: Grade 2 ([2]; PX-866 6 mg + docetaxel, N=10): 30 (41) N (%)
Treatment-emergent AEs, frequency by severity: Grade 3 ([2]; PX-866 6 mg + docetaxel, N=10): 5 (7) N (%)
Treatment-emergent AEs, frequency by severity: Grade 4 ([2]; PX-866 6 mg + docetaxel, N=10): 3 (4) N (%)
Treatment-emergent AEs, frequency by severity: Grade 5 ([2]; PX-866 6 mg + docetaxel, N=10): 0 (0) N (%)
Treatment-emergent AE: Alopecia ([2]; PX-866 8 mg + docetaxel, N=23): 4 (17) N (%)
Treatment-emergent AE: Anaemia ([2]; PX-866 8 mg + docetaxel, N=23): 9 (39) N (%)
Treatment-emergent AE: Arthralgia ([2]; PX-866 8 mg + docetaxel, N=23): 5 (22) N (%)
Treatment-emergent AE: Asthenia ([2]; PX-866 8 mg + docetaxel, N=23): 6 (26) N (%)
Treatment-emergent AE: Bone pain ([2]; PX-866 8 mg + docetaxel, N=23): 5 (22) N (%)
Treatment-emergent AE: Constipation ([2]; PX-866 8 mg + docetaxel, N=23): 8 (35) N (%)
Treatment-emergent AE: Cough ([2]; PX-866 8 mg + docetaxel, N=23): 3 (13) N (%)
Treatment-emergent AE: Decreased appetite ([2]; PX-866 8 mg + docetaxel, N=23): 10 (44) N (%)
Treatment-emergent AE: Dehydration ([2]; PX-866 8 mg + docetaxel, N=23): 11 (48) N (%)
Treatment-emergent AE: Diarrhoea ([2]; PX-866 8 mg + docetaxel, N=23): 18 (78) N (%)
Treatment-emergent AE: Dizziness ([2]; PX-866 8 mg + docetaxel, N=23): 4 (17) N (%)
Treatment-emergent AE: Dysgeusia ([2]; PX-866 8 mg + docetaxel, N=23): 3 (13) N (%)
Treatment-emergent AE: Epistaxis ([2]; PX-866 8 mg + docetaxel, N=23): 4 (17) N (%)
Treatment-emergent AE: Fatigue ([2]; PX-866 8 mg + docetaxel, N=23): 13 (57) N (%)
